Assay results reported in publication PMC9463588 (The Journal of Biological Chemistry, 2022).
Substitutions are numbered along the chain they refer to. Names and notes keep the numbering of the source. “Also recorded” adds a separate entry of the source. Where two headings read alike, the source gives them in different places.

Columns and labels:
human CYP8B1 [1] = molecular target: T1, human CYP8B1 (Homo sapiens, UniProt Q9UNU6); assay: Ligand-binding assay by shift of the heme Soret peak, wild type CYP8B1; settings: for Shift in Soret peak: spectral binding type, wild type CYP8B1; for Kd / KD: azoles, single site binding fit, interval in parentheses
T1 sequence (Q9UNU6 26-501 limits assumed): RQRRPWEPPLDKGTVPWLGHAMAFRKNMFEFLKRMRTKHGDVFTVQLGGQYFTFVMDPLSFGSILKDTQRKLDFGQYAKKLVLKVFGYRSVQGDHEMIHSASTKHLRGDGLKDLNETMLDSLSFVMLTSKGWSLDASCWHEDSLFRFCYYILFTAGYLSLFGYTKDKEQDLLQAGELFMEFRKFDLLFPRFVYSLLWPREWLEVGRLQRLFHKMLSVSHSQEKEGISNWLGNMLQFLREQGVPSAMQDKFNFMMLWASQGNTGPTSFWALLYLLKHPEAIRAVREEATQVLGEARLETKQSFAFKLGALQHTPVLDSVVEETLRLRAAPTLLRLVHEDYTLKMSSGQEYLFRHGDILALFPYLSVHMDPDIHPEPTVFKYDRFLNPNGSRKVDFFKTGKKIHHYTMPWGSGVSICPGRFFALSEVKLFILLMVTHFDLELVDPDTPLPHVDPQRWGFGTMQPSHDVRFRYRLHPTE
In short: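 Recombinant human CYP8B1 was expressed in E. coli with groES-groEL co-expression and purified by Ni-NTA and cation-exchange chromatography. Ligand was titrated into 1 μM enzyme in 50 mM potassium phosphate with 20% glycerol, in a 1 cm cuvette; azoles were dissolved in DMSO. The Soret shift (local absorbance maximum minus minimum) was plotted against concentration and fitted to a single-site specific binding equation, in triplicate.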

CYP8B1 W281F = molecular target: T2, CYP8B1 W281F (Homo sapiens, UniProt Q9UNU6, W281F); assay: Ligand-binding assay by shift of the heme Soret peak, CYP8B1 W281F mutant
T2 sequence (Q9UNU6 26-501 W281F limits assumed): T1 sequence (Q9UNU6 26-501 limits assumed) with W256F

[2] = cited from earlier work
human CYP8B1 [3] = molecular target: T1, human CYP8B1; assay: CYP8B1 inhibition assays; format: biochemical; settings: activity remaining vs control without inhibitor, 80 μM inhibitor
In short: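 Test compound at 80 μM was added to the kinetic assay: 0.01 μM CYP8B1 and 0.06 μM human P450 reductase in 50 mM potassium phosphate pH 7.4 with 20% glycerol, preincubated 10 min at room temperature. Substrate 7α-hydroxycholest-4-en-3-one was added, 200 μM NADPH started the reaction at 37 °C, and chloroform stopped it. The 12α-hydroxy product was measured by HPLC-UV at 240 nm. Activity is % of an inhibitor-free control; duplicate or triplicate.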

[4] = substrate: CC(C)CCC[C@@H](C)[C@H]1CC[C@H]2[C@@H]3[C@H](O)CC4=CC(=O)CC[C@]4(C)[C@H]3CC[C@]12C; format: biochemical, human; settings: other: W281F mutant, 95% CI; pH 7.4
[5] = substrate: CC(C)CCC[C@@H](C)[C@H]1CC[C@H]2[C@@H]3[C@H](O)CC4=CC(=O)CC[C@]4(C)[C@H]3CC[C@]12C; format: biochemical, human; settings: other: wild type CYP8B1, 95% CI; pH 7.4

For `CC(C)CCC[C@@H](C)[C@H]1CC[C@H]2[C@@H]3[C@H](O)CC4=CC(=O)CC[C@]4(C)[C@H]3CC[C@]12C` [7α-hydroxycholest-4-en-3-one], the “Shift in Soret peak” value (human CYP8B1 [1]) was “type I” and the Kd (CYP8B1 W281F) was 34.3 nM.

For `C[C@H](CCC(=O)O)[C@H]1CC[C@H]2[C@@H]3[C@H](O)C[C@@H]4C[C@H](O)CC[C@]4(C)[C@H]3C[C@H](O)[C@]12C` [Cholic acid], the critical micellar concentration [2] is given as roughly 50 µM.

For `Clc1ccccc1C(c1ccccc1)(c1ccccc1)n1ccnc1` [Clotrimazole], the Kd (human CYP8B1 [1]) was 1600 nM, the “Shift in Soret peak” value (human CYP8B1 [1]) was “Type II” and the “Turnover at 80 μM (%)” value (human CYP8B1 [3]) was 6.8%.

With `Clc1ccc(COC(Cn2ccnc2)c2ccc(Cl)cc2Cl)cc1` (centres unmarked) [Econazole] the Kd (human CYP8B1 [1]) was 57 nM, the KD (human CYP8B1 [1]) was “submicromolar” and the “Shift in Soret peak” value (human CYP8B1 [1]) was “Type II”. For the same molecule, the “Turnover at 80 μM (%)” value (human CYP8B1 [3]) was 1.7%.

For `OC(Cn1cncn1)(Cn1cncn1)c1ccc(F)cc1F` [Fluconazole], the “Shift in Soret peak” value (human CYP8B1 [1]) was “None”, the “Shift in Soret peak” value (human CYP8B1 [1]; listed as fluconazole) was “did not induce a shift; also recorded: no binding” and the “Turnover at 80 μM (%)” value (human CYP8B1 [3]) was 95%.

With `CC(=O)N1CCN(c2ccc(OCC3COC(Cn4ccnc4)(c4ccc(Cl)cc4Cl)O3)cc2)CC1` (centres unmarked) [Ketoconazole] the Kd (human CYP8B1 [1]) was 1300 nM, the KD (human CYP8B1 [1]) was “micromolar” and the “Shift in Soret peak” value (human CYP8B1 [1]) was “Type II”. The “Turnover at 80 μM (%)” value (human CYP8B1 [3]) was 16%.

With `Clc1cccc(C(c2ccc3[nH]cnc3c2)n2ccnc2)c1` (centres unmarked) [Liarozole] the Kd (human CYP8B1 [1]) was 1300 nM, the “Shift in Soret peak” value (human CYP8B1 [1]) was “Type II” and the “Turnover at 80 μM (%)” value (human CYP8B1 [3]) was 30%.

For `Clc1ccc(COC(Cn2ccnc2)c2ccc(Cl)cc2Cl)c(Cl)c1` (centres unmarked) [Miconazole], the Kd (human CYP8B1 [1]) was 98 nM, the KD (human CYP8B1 [1]) was “submicromolar” and the “Shift in Soret peak” value (human CYP8B1 [1]) was “Type II”. For the same molecule, the “Turnover at 80 μM (%)” value (human CYP8B1 [3]) was 0.75% and the “Turnover at 80 μM (%)” value (human CYP8B1 [3]; listed as miconazole) was “less than 1%”.

For `Clc1ccc(C(Cn2ccnc2)OCc2ccsc2Cl)c(Cl)c1` (centres unmarked) [Tioconazole], the Kd (human CYP8B1 [1]) was 210 nM, the KD (human CYP8B1 [1]) was “submicromolar” and the “Shift in Soret peak” value (human CYP8B1 [1]) was “Type II”. The “Turnover at 80 μM (%)” value (human CYP8B1 [3]) was 1.4%.

B1: CYP8B1 W281F (Homo sapiens; W281F) (protein)
chain: T1 sequence (Q9UNU6 26-501 limits assumed) with W256F
For B1, the Km [4] was 0.54 µM, the kcat [4] was 0.02 s⁻¹ and the kcat/Km [4] was 2.2 μM^−^1min^−1.

B2: human CYP8B1 (Homo sapiens) (protein)
chain: T1 sequence (Q9UNU6 26-501 limits assumed)
B2 showed a Km [5] of 0.5 µM, a kcat [5] of 0.123 s⁻¹ and a kcat/Km [5] of 14.7 μM^−^1min^−1.
